Results: article PMC6248884 (European journal of medicinal chemistry, 2018)
Where two headings read alike, the source gives them in different places. Square brackets hold non-standard residues; d marks the D form. Peptide text beside a SMILES is read from it. * marks the point of attachment. Dolaproine = CO[C@@H]([C@@H]1CCCN1)[C@@H](C)C(=O)O; Dil = CC[C@H](C)[C@H](NC)[C@@H](CC(=O)O)OC; X1 = C[C@@H](N*)[C@@H](O)c1ccccc1; NMeV = CN[C@H](C(=O)O)C(C)C

Key:
[1] = test system: NCI-H460 cells; assay: Cytotoxicity assay to NCI-H460 human lung carcinoma cells; type: cell-based
[2] = molecular target: ChT-L site of the proteasome; assay: Binding affinity to the ChT-L site of the proteasome; type: biochemical; conditions: read-out: IC50, ChT-L site of the proteasome; proteasome source not stated
[3] = test system: HCT116 cells; assay: Cytotoxicity to HCT116 colon adenocarcinoma cell line; type: cell-based
[4] = molecular target: human 20S proteasome ChT-L site (Homo sapiens, UniProt P20618+P28074); assay: Proteasome inhibition assay, chymotrypsin-like site, fluorogenic substrate; type: biochemical
Summary of the method: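 Human recombinant 20S proteasome, 3 µg/mL in buffer (100 mM Tris pH 7.5, 0.5 mM EDTA, 0.03% SDS), preincubated 30 min at 37 °C with test compound or 25% DMSO vehicle. Reaction started with site-selective AMC substrate (Suc-LLVY-AMC for ChT-L) and run 30 min at 37 °C. Eleven-point 3-fold series, 1.0 µM–[…] final, in triplicate. Fluorescence read at ex 365/em 450 nm; data scaled to internal controls; IC50 from four-parameter logistic fit.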

[5] = test system: SKBR3 cells (Her2+); assay: Cell proliferation assay; type: cell-based
[6] = molecular target: human 20S proteasome C-L site (Homo sapiens, UniProt P28072+Q99436); assay: Proteasome inhibition assay, caspase-like site, fluorogenic substrate; type: biochemical
[7] = molecular target: human 20S proteasome T-L site (Homo sapiens, UniProt P49720+Q99436); assay: Proteasome inhibition assay, trypsin-like site, fluorogenic substrate; type: biochemical
[8] = test system: MDA-MB-468 cells (Her2-); assay: Cell proliferation assay; type: cell-based
[9] = test system: MDA-MB-231 cells (Her2-); assay: Cell proliferation assay; type: cell-based; conditions: read-out: MDA-MB-231 IC50, Table 5
[10] = read-out: NCI-H460 IC50, Table 1, NCI-H460 cell line
[11] = Homo sapiens, HCT-116, read-out: HCT116 IC50
[12] = Homo sapiens, NCI-H460, read-out: NCI-H460 IC50
[13] = Homo sapiens, SK-BR-3, read-out: SKBR3 IC50
[14] = Homo sapiens, MDA-MB-468, read-out: MDA-MB-468 IC50

With `CC(C)CC(NC(=O)C(CCS(C)(=O)=O)NC(=O)C(NC(=O)CCCCCN)C(C)C)C(=O)C1(C)CO1` (centres unmarked) [Analogue 6] the IC50 [1, 10] was 860 nM and the IC50 [2] was 539 nM.

Compound `CCCCCC(=O)N[C@H](C(=O)N[C@@H](CCS(=O)(=O)CCN)C(=O)N[C@@H](CC(C)C)C(=O)[C@@]1(C)CO1)C(C)C` [Analogue 7, N-((S)-1-(((S)-4-((2-aminoethyl)sulfonyl)-1-(((S)-4-methyl-1-((R)-2-methyloxiran-2-yl)-1oxopentan-2-yl)amino)-1-oxobutan-2-yl)amino)-3-methyl-1-oxobutan-2-yl)hexanamide] has an IC50 [3, 11] of 624 nM, an IC50 [1, 12] of 34 nM and an IC50 [4] of 42.2 ± 5.4 nM.

`CCCCCC(=O)N[C@H](C(=O)N[C@@H](CCS(=O)(=O)CCNC(=O)OC(C)(C)C)C(=O)N[C@@H](CC(C)C)C(=O)[C@@]1(C)CO1)C(C)C` [Analogue 7-Boc, tert-Butyl (2-(((S)-3-((S)-2-hexanamido-3-methylbutanamido)-4-(((S)-4-methyl-1-((R)-2methyloxiran-2-yl)-1-oxopentan-2-yl)amino)-4-oxobutyl)sulfonyl)ethyl)carbamate] showed an IC50 [3, 11] of 4.8 ± 0.27 nM, an IC50 [1, 12] of 2.1 ± 0.16 nM and an IC50 [4] of 14.2 ± 2.4 nM.

`CC(C)C[C@H](NC(=O)[C@H](CCS(=O)(=O)CCN)NC(=O)[C@H](Cc1ccccc1)NC(=O)Cc1ccccc1)C(=O)[C@@]1(C)CO1` [Analogue 8, (S)-4-((2-Aminoethyl)sulfonyl)-N-((S)-4-methyl-1-((R)-2-methyloxiran-2-yl)-1-oxopentan-2yl)-2-((S)-3-phenyl-2-(2-phenylacetamido)propanamido)butanamide] gave an IC50 [3, 11] of 165 nM and an IC50 [1, 12] of 34.2 nM.

`CC(C)C[C@H](NC(=O)[C@H](CCS(=O)(=O)CCNC(=O)OC(C)(C)C)NC(=O)[C@H](Cc1ccccc1)NC(=O)Cc1ccccc1)C(=O)[C@@]1(C)CO1` [Analogue 8-Boc, tert-Butyl (2-(((S)-4-(((S)-4-methyl-1-((R)-2-methyloxiran-2-yl)-1-oxopentan-2-yl)amino)-4oxo-3-((S)-3-phenyl-2-(2-phenylacetamido)propanamido)butyl)sulfonyl)ethyl)carbamate] showed an IC50 [3, 11] of 4.8 ± 0.35 nM and an IC50 [1, 12] of 8.5 ± 1.2 nM.

`CCCCCC(=O)N[C@H](C(=O)N[C@@H](CCS(=O)(=O)CCN)C(=O)N[C@@H](Cc1ccccc1)C(=O)[C@@]1(C)CO1)C(C)C` [Analogue 9, N-((S)-1-(((S)-4-((2-Aminoethyl)sulfonyl)-1-(((S)-1-((R)-2-methyloxiran-2-yl)-1-oxo-3phenylpropan-2-yl)amino)-1-oxobutan-2-yl)amino)-3-methyl-1-oxobutan-2-yl)hexanamide] showed an IC50 [3, 11] of 882 nM and an IC50 [1, 12] of 33.4 nM.

With `CCCCCC(=O)N[C@H](C(=O)N[C@@H](CCS(=O)(=O)CCNC(=O)OC(C)(C)C)C(=O)N[C@@H](Cc1ccccc1)C(=O)[C@@]1(C)CO1)C(C)C` [Analogue 9-Boc, tert-Butyl (2-(((S)-3-((S)-2-hexanamido-3-methylbutanamido)-4-(((S)-1-((R)-2methyloxiran-2-yl)-1-oxo-3-phenylpropan-2-yl)amino)-4oxobutyl)sulfonyl)ethyl)carbamate] the IC50 [3, 11] was 1.3 ± 0.2 nM and the IC50 [1, 12] was 2.6 ± 0.12 nM.

With `C[C@]1(C(=O)[C@H](Cc2ccccc2)NC(=O)[C@H](CCS(=O)(=O)CCN)NC(=O)[C@H](Cc2ccccc2)NC(=O)Cc2ccccc2)CO1` [Analogue 10, (S)-4-((2-Aminoethyl)sulfonyl)-N-((S)-1-((R)-2-methyloxiran-2-yl)-1-oxo-3-phenylpropan-2yl)-2-((S)-3-phenyl-2-(2-phenylacetamido)propanamido)butanamide] the IC50 [3, 11] was 698 nM and the IC50 [1, 12] was 304 nM.

Compound `CC(C)(C)OC(=O)NCCS(=O)(=O)CC[C@H](NC(=O)[C@H](Cc1ccccc1)NC(=O)Cc1ccccc1)C(=O)N[C@@H](Cc1ccccc1)C(=O)[C@@]1(C)CO1` [Analogue 10-Boc, tert-Butyl (2-(((S)-4-(((S)-1-((R)-2-methyloxiran-2-yl)-1-oxo-3-phenylpropan-2-yl)amino)-4oxo-3-((S)-3-phenyl-2-(2-phenylacetamido)propanamido)butyl)sulfonyl)ethyl)carbamate] has an IC50 [3, 11] of 10.9 ± 0.98 nM and an IC50 [1, 12] of 21 ± 1.3 nM.

`CCCCCC(=O)N[C@H](C(=O)N[C@@H](CCS(=O)(=O)c1ccc(N)cc1)C(=O)N[C@@H](CC(C)C)C(=O)[C@@]1(C)CO1)C(C)C` [Analogue 13, N-((S)-1-(((S)-4-((4-Aminophenyl)sulfonyl)-1-(((S)-4-methyl-1-((R)-2-methyloxiran-2-yl)-1oxopentan-2-yl)amino)-1-oxobutan-2-yl)amino)-3-methyl-1-oxobutan-2-yl)hexanamide] showed an IC50 [3, 11] of 2.6 ± 0.2 nM, an IC50 [5, 13] of 0.43 nM and an IC50 [6] of 540 nM. The IC50 [1, 12] was 1.8 ± 0.1 nM, the IC50 [4] was 1.5 ± 0.2 nM and the IC50 [7] was 14 nM.

`CCCCCC(=O)N[C@H](C(=O)N[C@@H](CCS(=O)(=O)c1ccc(NC(=O)OC(C)(C)C)cc1)C(=O)N[C@@H](CC(C)C)C(=O)[C@@]1(C)CO1)C(C)C` [Analogue 13-Boc, tert-Butyl (4-(((S)-3-((S)-2-hexanamido-3-methylbutanamido)-4-(((S)-4-methyl-1-((R)-2methyloxiran-2-yl)-1-oxopentan-2-yl)amino)-4-oxobutyl)sulfonyl)phenyl)carbamate] gave an IC50 [3, 11] of 4.9 ± 0.1 nM.

With `CCCCCC(=O)N[C@H](C(=O)N[C@@H](CCC(=O)N[C@@H](CC(C)C)C(=O)[C@@]1(C)CO1)C(=O)N[C@@H](CC(C)C)C(=O)[C@@]1(C)CO1)C(C)C` [Analogue 14, (S)-2-((S)-2-Hexanamido-3-methylbutanamido)-N1,N5-bis((S)-4-methyl-1-((R)-2methyloxiran-2-yl)-1-oxopentan-2-yl)pentanediamide] the IC50 [3, 11] was 0.2 ± 0.1 nM, the IC50 [6] was 150 nM and the IC50 [1, 12] was 5.4 ± 1 nM. It also gave an IC50 [4] of 1.9 ± 0.1 nM and an IC50 [7] of 98 nM.

`CCCCCC(=O)N[C@@H](Cc1ccc(N)cc1)C(=O)N[C@@H](CCC(=O)N[C@@H](CC(C)C)C(=O)[C@@]1(C)CO1)C(=O)N[C@@H](CC(C)C)C(=O)[C@@]1(C)CO1` [Analogue 15, (S)-2-((S)-3-(4-Aminophenyl)-2-hexanamidopropanamido)-N1,N5-bis((S)-4-methyl-1-((R)2-methyloxiran-2-yl)-1-oxopentan-2-yl)pentanediamide] showed an IC50 [3, 11] of 53 nM, an IC50 [5, 13] of 21 nM and an IC50 [6] greater than 1000 nM. It also gave an IC50 [1, 12] of 29.8 nM, an IC50 [8, 14] of 30 nM and an IC50 [4] of 5.6 nM. It also gave an IC50 [7] of 315 nM.

Work on `CC(C)C[C@H](NC(=O)CC[C@H](NC(=O)[C@@H](NC(=O)Cc1ccc(N)cc1)C(C)C)C(=O)N[C@@H](CC(C)C)C(=O)[C@@]1(C)CO1)C(=O)[C@@]1(C)CO1` [Analogue 16, (S)-2-((S)-2-(2-(4-Aminophenyl)acetamido)-3-methylbutanamido)-N1,N5-bis((S)-4-methyl1-((R)-2-methyloxiran-2-yl)-1-oxopentan-2-yl)pentanediamide] yielded an IC50 [3, 11] of 45 nM, an IC50 [5, 13] of 25 nM and an IC50 [6] greater than 1000 nM. The IC50 [1, 12] was 25.3 nM, the IC50 [8, 14] was 33 nM and the IC50 [4] was 90 ± 13 nM. For the same compound, the IC50 [7] was 71.5 nM.

Work on `CCCCCC(=O)N[C@H](C(=O)N[C@@H](CCC(=O)N[C@@H](CC(C)C)C(=O)[C@@]1(C)CO1)C(=O)NC(CCS(=O)(=O)c1ccc(N)cc1)C(=O)OC)C(C)C` (stereo partly drawn) [Analogue 17, Methyl 4-((4-aminophenyl)sulfonyl)-2-((S)-2-((S)-2-hexanamido-3-methylbutanamido)-5(((S)-4-methyl-1-((R)-2-methyloxiran-2-yl)-1-oxopentan-2-yl)amino)-5oxopentanamido)butanoate] yielded an IC50 [3, 11] of 5540 nM, an IC50 [5, 13] of 2430 nM and an IC50 [6] greater than 1000 nM. It also gave an IC50 [1, 12] greater than 10000 nM, an IC50 [8, 14] of 1740 nM and an IC50 [4] greater than 1000 nM. It also gave an IC50 [7] greater than 1000 nM.

`CCCCCC(=O)NC(C(=O)NC(CCSC)C(=O)NC(CC(C)C)C(=O)C1(C)CO1)C(C)C` (centres unmarked) [Analogue 21] showed an IC50 ([3]; read-out: HCT116 IC50, Table 2, HCT116 cell line) of 22 nM and an IC50 ([1]; read-out: NCI-H460 IC50, Table 2, NCI-H460 cell line) of 27 ± 2.6 nM.

With `CC[C@H](C)[C@@H]([C@@H](CC(=O)N1CCC[C@H]1[C@H](OC)[C@@H](C)C(=O)N[C@H](C)[C@@H](O)c1ccccc1)OC)N(C)C(=O)[C@@H](NC(=O)[C@@H](NC)C(C)C)C(C)C` [MMAE, monomethyl auristatin E, reference compound] (H-[NMeV]V[Dil][Dolaproine]-X1) the IC50 ([5]; read-out: SKBR3 IC50, Table 5, Her2+ cell) was 0.072 nM, the IC50 [9] was 5 pM and the IC50 ([8]; read-out: MDA-MB-468 IC50, Table 5, Her2- cell) was 0.17 nM.

Work on `CCCCCC(=O)N[C@H](C(=O)N[C@@H](CCS(C)(=O)=O)C(=O)N[C@@H](CC(C)C)C(=O)[C@@]1(C)CO1)C(C)C` [carmaphycin B, reference compound] yielded an IC50 [1, 10] of 6 nM.
